Measurements published in ChEMBL document CHEMBL4689842, “EUbOPEN Chemogenomics Library wave 1” (2021).

System: HEK-293T
Test: Multiplex assay against HEK293T;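 on Population Tubulin-Different-Phenotype (%): share of the cells with healthy nuclei that show this phenotype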
Format: toxicity, cell-based
Details: human
In short: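 Live cells were stained at seeding with Hoechst33342, BioTracker Green Microtubule Cytoskeleton Dye, MitoTracker Red and Annexin V Alexa Fluor 680, then imaged on a CQ1 microscope at 37°C and 5% CO2 after compound addition. CellPathfinder machine-learning gating split cells into Hoechst high-intensity objects or normal cells. Normal cells were split into healthy, pyknosed or fragmented nuclei, and pyknosed cells into mitotic or apoptotic. Tubulin, mitochondrial-mass and membrane-permeability phenotypes are per cents of healthy-nucleus cells.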

[1] = 12 h, 1 µM, compound concentration 1 uM, replicate 1
[2] = 12 h, 1 µM, compound concentration 1 uM, replicate 2
[3] = 12 h, 10 µM, compound concentration 10 uM, replicate 1
[4] = 12 h, 10 µM, compound concentration 10 uM, replicate 2
[5] = 24 h, 1 µM, compound concentration 1 uM, replicate 1
[6] = 24 h, 1 µM, compound concentration 1 uM, replicate 2
[7] = 24 h, 10 µM, compound concentration 10 uM, replicate 1
[8] = 24 h, 10 µM, compound concentration 10 uM, replicate 2
[9] = 48 h, 1 µM, compound concentration 1 uM, replicate 1
[10] = 48 h, 1 µM, compound concentration 1 uM, replicate 2
[11] = 48 h, 10 µM, compound concentration 10 uM, replicate 1
[12] = 48 h, 10 µM, compound concentration 10 uM, replicate 2

SMILES: C[C@@H](NCCCc1cccc(C(F)(F)F)c1)c1cccc2ccccc12.Cl [CINACALCET HYDROCHLORIDE]
- Population Apoptotic (%) [1]: 48%
- Population Fragmented Nuclei (%) [1]: 4%
- Population Healthy Nuclei (%) [1]: 49%
- Population Hoechst High Intensity Objects (%) [1]: 8%
- Population Membrane Permeable-Phenotype (%) [1]: 2%
- Population Mitochondria Different-Phenotype (%) [1]: 90%
- Population Mitotic Cells (%) [1]: 51%
- Population Normal (%) [1]: 91%
- Population Pyknosed Nuclei (%) [1]: 46%
- Population Tubulin-Different-Phenotype (%) [1]: 72%
- Total Cell Count [1]: 382
- Population Apoptotic (%) [2]: 16%
- Population Fragmented Nuclei (%) [2]: 7%
- Population Healthy Nuclei (%) [2]: 32%
- Population Hoechst High Intensity Objects (%) [2]: 3%
- Population Membrane Permeable-Phenotype (%) [2]: 6%
- Population Mitochondria Different-Phenotype (%) [2]: 51%
- Population Mitotic Cells (%) [2]: 83%
- Population Normal (%) [2]: 96%
- Population Pyknosed Nuclei (%) [2]: 60%
- Population Tubulin-Different-Phenotype (%) [2]: 67%
- Total Cell Count [2]: 158
- Population Apoptotic (%) [3]: 87%
- Population Fragmented Nuclei (%) [3]: 12%
- Population Healthy Nuclei (%) [3]: 13%
- Population Hoechst High Intensity Objects (%) [3]: 19%
- Population Membrane Permeable-Phenotype (%) [3]: 0%
- Population Mitochondria Different-Phenotype (%) [3]: 95%
- Population Mitotic Cells (%) [3]: 12%
- Population Normal (%) [3]: 80%
- Population Pyknosed Nuclei (%) [3]: 74%
- Population Tubulin-Different-Phenotype (%) [3]: 95%
- Total Cell Count [3]: 195
- Population Apoptotic (%) [4]: 80%
- Population Fragmented Nuclei (%) [4]: 3%
- Population Healthy Nuclei (%) [4]: 11%
- Population Hoechst High Intensity Objects (%) [4]: 4%
- Population Mitotic Cells (%) [4]: 19%
- Population Normal (%) [4]: 95%
- Population Pyknosed Nuclei (%) [4]: 84%
- Population Tubulin-Different-Phenotype (%) [4]: 90%
- Total Cell Count [4]: 193
- Population Apoptotic (%) [5]: 40%
- Population Healthy Nuclei (%) [5]: 61%
- Population Hoechst High Intensity Objects (%) [5]: 7%
- Population Membrane Permeable-Phenotype (%) [5]: 1%
- Population Mitochondria Different-Phenotype (%) [5]: 77%
- Population Mitotic Cells (%) [5]: 59%
- Population Normal (%) [5]: 92%
- Population Pyknosed Nuclei (%) [5]: 30%
- Population Tubulin-Different-Phenotype (%) [5]: 63%
- Total Cell Count [5]: 417
- Population Apoptotic (%) [6]: 28%
- Population Fragmented Nuclei (%) [6]: 8%
- Population Healthy Nuclei (%) [6]: 48%
- Population Hoechst High Intensity Objects (%) [6]: 4%
- Population Membrane Permeable-Phenotype (%) [6]: 6%
- Population Mitochondria Different-Phenotype (%) [6]: 47%
- Population Mitotic Cells (%) [6]: 71%
- Population Normal (%) [6]: 95%
- Population Pyknosed Nuclei (%) [6]: 43%
- Population Tubulin-Different-Phenotype (%) [6]: 60%
- Total Cell Count [6]: 201
- Population Apoptotic (%) [7]: 87%
- Population Fragmented Nuclei (%) [7]: 15%
- Population Healthy Nuclei (%) [7]: 15%
- Population Hoechst High Intensity Objects (%) [7]: 19%
- Population Membrane Permeable-Phenotype (%) [7]: 3%
- Population Mitotic Cells (%) [7]: 12%
- Population Normal (%) [7]: 80%
- Population Pyknosed Nuclei (%) [7]: 68%
- Population Tubulin-Different-Phenotype (%) [7]: 96%
- Total Cell Count [7]: 227
- Population Apoptotic (%) [8]: 86%
- Population Fragmented Nuclei (%) [8]: 4%
- Population Healthy Nuclei (%) [8]: 18%
- Population Hoechst High Intensity Objects (%) [8]: 8%
- Population Membrane Permeable-Phenotype (%) [8]: 6%
- Population Mitochondria Different-Phenotype (%) [8]: 100%
- Population Mitotic Cells (%) [8]: 13%
- Population Normal (%) [8]: 91%
- Population Pyknosed Nuclei (%) [8]: 76%
- Population Tubulin-Different-Phenotype (%) [8]: 84%
- Total Cell Count [8]: 198
- Population Apoptotic (%) [9]: 27%
- Population Fragmented Nuclei (%) [9]: 7%
- Population Healthy Nuclei (%) [9]: 79%
- Population Membrane Permeable-Phenotype (%) [9]: 1%
- Population Mitochondria Different-Phenotype (%) [9]: 43%
- Population Mitotic Cells (%) [9]: 72%
- Population Pyknosed Nuclei (%) [9]: 12%
- Population Tubulin-Different-Phenotype (%) [9]: 48%
- Total Cell Count [9]: 730
- Population Apoptotic (%) [10]: 21%
- Population Fragmented Nuclei (%) [10]: 3%
- Population Healthy Nuclei (%) [10]: 74%
- Population Hoechst High Intensity Objects (%) [10]: 5%
- Population Membrane Permeable-Phenotype (%) [10]: 9%
- Population Mitochondria Different-Phenotype (%) [10]: 23%
- Population Mitotic Cells (%) [10]: 78%
- Population Normal (%) [10]: 94%
- Population Pyknosed Nuclei (%) [10]: 22%
- Population Tubulin-Different-Phenotype (%) [10]: 57%
- Total Cell Count [10]: 266
- Population Apoptotic (%) [11]: 90%
- Population Fragmented Nuclei (%) [11]: 24%
- Population Healthy Nuclei (%) [11]: 12%
- Population Hoechst High Intensity Objects (%) [11]: 18%
- Population Membrane Permeable-Phenotype (%) [11]: 0%
- Population Mitochondria Different-Phenotype (%) [11]: 100%
- Population Mitotic Cells (%) [11]: 9%
- Population Normal (%) [11]: 81%
- Population Pyknosed Nuclei (%) [11]: 63%
- Population Tubulin-Different-Phenotype (%) [11]: 86%
- Total Cell Count [11]: 216
- Population Apoptotic (%) [12]: 89%
- Population Fragmented Nuclei (%) [12]: 6%
- Population Healthy Nuclei (%) [12]: 18%
- Population Hoechst High Intensity Objects (%) [12]: 9%
- Population Membrane Permeable-Phenotype (%) [12]: 8%
- Population Mitochondria Different-Phenotype (%) [12]: 94%
- Population Mitotic Cells (%) [12]: 10%
- Population Normal (%) [12]: 90%
- Population Pyknosed Nuclei (%) [12]: 75%
- Population Tubulin-Different-Phenotype (%) [12]: 70%
- Total Cell Count [12]: 203
